Laboratory results as given in ChEMBL document CHEMBL1140488, “Influence of 6 or 8-substitution on the antiviral activity of 3-phenethylthiomethylimidazo[1,2-a]pyridine against human cytomegalovirus (HCMV) and varicella-zoster virus (VZV)” (Bioorg Med Chem, 2007).
In brackets after ≈: the same amount, converted by molar mass.

What was measured:
[1] = system: Human alphaherpesvirus 3; experiment: Antiviral activity against TK+ VZV OKA in HEL cells assessed as reduction of virus plaque formation; assay type: functional, organism-based; details: Human alphaherpesvirus 3, OKA
[2] = system: Human alphaherpesvirus 3; experiment: Antiviral activity against TK- VZV 07/1 in HEL cells assessed as reduction of virus plaque formation; assay type: functional, organism-based; details: Human alphaherpesvirus 3, 07/1, HEL
[3] = system: Human betaherpesvirus 5; experiment: Antiviral activity against HCMV AD169 in HEL cells assessed as reduction of virus plaque formation after 5 days; assay type: functional, organism-based; details: Human betaherpesvirus 5, AD169, HEL, 120 h
In short: (§1)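 Confluent human embryonic lung (HEL) cell monolayers in microtiter plates were inoculated with 100 PFU of HCMV (AD169 or Davis) and left 2 h for adsorption. Residual virus was then removed and compound was added at varying concentrations. Viral cytopathicity was read once it reached completion in untreated infected controls. EC50 is the concentration inhibiting cytopathicity by 50%.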

[4] = system: Human betaherpesvirus 5; experiment: Antiviral activity against HCMV Davis in HEL cells assessed as reduction of virus plaque formation after 5 days; assay type: functional, organism-based; details: Human betaherpesvirus 5, Davis, 120 h
In short: as §1, with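 “controls.” for “controls. EC50 is the concentration inhibiting cytopathicity by 50%.”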

[5] = Cytotoxicity against HEL cells assessed as alteration in cell morphology after 3 days; assay type: cell-based; details: human
In short: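 HEL cell cultures exposed to compound were inspected by microscope for altered morphology. MCC is the minimum concentration causing a microscopically detectable alteration of cell morphology.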

[6] = Cytotoxicity against HEL cells assessed as reduction of cell growth after 3 days; assay type: cell-based; details: human
In short: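 HEL cell suspensions were added to wells holding serial concentrations of compound and incubated 3 days at 37 °C in humidified CO2. Viable cells were then counted with a Coulter Counter. CC50 is the concentration reducing viable cell number by 50%.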

Row | SMILES | EC50 [1] | EC50 [2] | EC50 [3] | EC50 [4] | MCC at 72 h [5] | CC50 at 72 h [6]
1 | Cc1cc(-c2ccccc2)c2ncc(CSCCc3ccccc3)n2c1 | > 4 µg/mL | > 4 µg/mL | > 4 µg/mL | > 4 µg/mL | 20 µg/mL | 33 µg/mL (≈ 92 µM)
2 | Cc1cc(-c2cccc(O)c2)cn2c(CSCCc3ccccc3)cnc12 | 2.4 µg/mL (≈ 6.41 µM) | 3.7 µg/mL (≈ 9.88 µM) | 2.2 µg/mL (≈ 5.87 µM) | 2.2 µg/mL (≈ 5.87 µM) | 20 µg/mL | 50 µg/mL (≈ 134 µM)
3 | Cc1cc(-c2ccccc2)cn2c(CSCCc3ccccc3)cnc12 | 3.6 µg/mL (≈ 10 µM) | > 4 µg/mL | 2 µg/mL (≈ 5.58 µM) | 2.2 µg/mL (≈ 6.14 µM) | 20 µg/mL | 31 µg/mL (≈ 86.5 µM)
4 | COc1ccc(-c2cc(C)c3ncc(CSCCc4ccccc4)n3c2)cc1 | 2.4 µg/mL (≈ 6.18 µM) | > 4 µg/mL | 3.1 µg/mL (≈ 7.98 µM) | 2.2 µg/mL (≈ 5.66 µM) | 20 µg/mL | 25.8 µg/mL (≈ 66.4 µM)
5 | Cc1cc(-c2ccc(O)cc2)c2ncc(CSCCc3ccccc3)n2c1 | 1.7 µg/mL (≈ 4.54 µM) | 2.7 µg/mL (≈ 7.21 µM) | 2.2 µg/mL (≈ 5.87 µM) | 2.2 µg/mL (≈ 5.87 µM) | 20 µg/mL | 13.7 µg/mL (≈ 36.6 µM)
6 | Cc1cc(I)c2ncc(CSCCc3ccccc3)n2c1 | 2.6 µg/mL (≈ 6.37 µM) | 2.6 µg/mL (≈ 6.37 µM) | > 0.8 µg/mL | 1.8 µg/mL (≈ 4.41 µM) | ≥ 4 µg/mL | > 50 µg/mL
7 | Cc1cc(-c2cccc(F)c2)c2ncc(CSCCc3ccccc3)n2c1 | > 4 µg/mL | > 4 µg/mL | 2.2 µg/mL (≈ 5.84 µM) | 2.2 µg/mL (≈ 5.84 µM) | 20 µg/mL | 35 µg/mL (≈ 93 µM)
8 | Cc1cc(-c2cccc([N+](=O)[O-])c2)c2ncc(CSCCc3ccccc3)n2c1 | > 20 µg/mL | > 20 µg/mL | > 100 µg/mL | > 100 µg/mL | 100 µg/mL | 47 µg/mL (≈ 116 µM)
9 | Cc1cc(-c2cccc(O)c2)c2ncc(CSCCc3ccccc3)n2c1 | 1.6 µg/mL (≈ 4.27 µM) | 2.9 µg/mL (≈ 7.74 µM) | > 4 µg/mL | > 4 µg/mL | 20 µg/mL | 11.4 µg/mL (≈ 30.4 µM)
10 | COc1cccc(-c2cc(C)cn3c(CSCCc4ccccc4)cnc23)c1 | 8.3 µg/mL (≈ 21.4 µM) | 10.3 µg/mL (≈ 26.5 µM) | 10.9 µg/mL (≈ 28.1 µM) | 10.9 µg/mL (≈ 28.1 µM) | 100 µg/mL | > 50 µg/mL
11 | Cc1cc(-c2ccsc2)cn2c(CSCCc3ccccc3)cnc12 | 1.7 µg/mL (≈ 4.66 µM) | 1.8 µg/mL (≈ 4.94 µM) | > 0.8 µg/mL | 1.8 µg/mL (≈ 4.94 µM) | ≥ 4 µg/mL | > 50 µg/mL
12 | Nc1ccn(C[C@@H](CO)OCP(=O)(O)O)c(=O)n1.O.O [CIDOFOVIR] |  |  | 0.1 µg/mL | 0.12 µg/mL | ≥ 100 µg/mL | 47 µg/mL
13 | COc1ccc(-c2cc(C)cn3c(CSCCc4ccccc4)cnc23)cc1 | 2 µg/mL (≈ 5.15 µM) | 3.1 µg/mL (≈ 7.98 µM) | 2.2 µg/mL (≈ 5.66 µM) | 2.2 µg/mL (≈ 5.66 µM) | 20 µg/mL | 19.6 µg/mL (≈ 50.4 µM)
14 | Cc1cc(Br)cn2c(CSCCc3ccccc3)cnc12 | 0.48 µg/mL (≈ 1.33 µM) | 1.1 µg/mL (≈ 3.04 µM) | 0.32 µg/mL (≈ 0.886 µM) | 0.13 µg/mL (≈ 0.36 µM) | ≥ 2 µg/mL | 28 µg/mL (≈ 77.5 µM)
15 | Nc1nc2c(ncn2COC(CO)CO)c(=O)[nH]1 [GANCICLOVIR] |  |  | 0.51 µg/mL (≈ 2 µM) |  | 100 µg/mL | 146 µg/mL (≈ 572 µM)
16 | Cc1cc(I)cn2c(CSCCc3ccccc3)cnc12 | 0.68 µg/mL (≈ 1.67 µM) | 0.43 µg/mL (≈ 1.05 µM) | > 0.16 µg/mL | 0.12 µg/mL (≈ 0.294 µM) | ≥ 0.8 µg/mL | > 50 µg/mL
17 | Cc1cc(-c2cccc([N+](=O)[O-])c2)cn2c(CSCCc3ccccc3)cnc12 | 5.6 µg/mL (≈ 13.9 µM) | 8.3 µg/mL (≈ 20.6 µM) | 7.6 µg/mL (≈ 18.8 µM) | 4 µg/mL (≈ 9.91 µM) | ≥ 100 µg/mL | 43 µg/mL (≈ 107 µM)
18 | O=c1[nH]c(=O)n([C@H]2C[C@H](O)[C@@H](CO)O2)cc1/C=C/Br [BRIVUDINE] | 0.0038 µg/mL (≈ 0.0114 µM) | 362 µg/mL (≈ 1090 µM) |  |  | > 400 µg/mL | 
19 | Cc1cc(-c2ccccc2O)cn2c(CSCCc3ccccc3)cnc12 | > 20 µg/mL | > 20 µg/mL | > 100 µg/mL | > 100 µg/mL | 100 µg/mL | > 50 µg/mL
20 | Cc1cc(-c2cccs2)cn2c(CSCCc3ccccc3)cnc12 | 4 µg/mL (≈ 11 µM) | > 4 µg/mL | 2.2 µg/mL (≈ 6.04 µM) | 2.2 µg/mL (≈ 6.04 µM) | 20 µg/mL | 32 µg/mL (≈ 87.8 µM)
21 | Cc1cc(-c2cccc(C#N)c2)cn2c(CSCCc3ccccc3)cnc12 | > 100 µg/mL | 81 µg/mL (≈ 211 µM) | 2.2 µg/mL (≈ 5.74 µM) | 2.5 µg/mL (≈ 6.52 µM) | > 100 µg/mL | > 50 µg/mL
22 | Nc1nc2c(ncn2COCCO)c(=O)[nH]1 [ACYCLOVIR] |  |  |  |  | > 400 µg/mL | > 200 µg/mL
23 | Cc1cc(-c2ccsc2)c2ncc(CSCCc3ccccc3)n2c1 | 8.9 µg/mL (≈ 24.4 µM) | 8.6 µg/mL (≈ 23.6 µM) | 2.5 µg/mL (≈ 6.86 µM) | 2.5 µg/mL (≈ 6.86 µM) | 100 µg/mL | > 50 µg/mL
24 | Cc1cc(-c2ccc(C#N)cc2)cn2c(CSCCc3ccccc3)cnc12 | 2.2 µg/mL (≈ 5.74 µM) | 2 µg/mL (≈ 5.21 µM) | 1.8 µg/mL (≈ 4.69 µM) | 2.5 µg/mL (≈ 6.52 µM) | ≥ 20 µg/mL | 10.6 µg/mL (≈ 27.6 µM)
25 | c1ccc(CCSCc2cnc3ccc(-c4ccccc4)cn23)cc1 | 0.74 µg/mL (≈ 2.15 µM) | > 0.8 µg/mL | > 0.8 µg/mL | > 0.8 µg/mL | 4 µg/mL | 9.9 µg/mL (≈ 28.7 µM)
26 | Cc1cc(-c2ccc(O)cc2)cn2c(CSCCc3ccccc3)cnc12 | > 20 µg/mL | > 100 µg/mL | > 100 µg/mL | > 100 µg/mL | ≥ 100 µg/mL | > 50 µg/mL
27 | Cc1cc(-c2cccs2)c2ncc(CSCCc3ccccc3)n2c1 | 7.8 µg/mL (≈ 21.4 µM) | 4 µg/mL (≈ 11 µM) | 2.5 µg/mL (≈ 6.86 µM) | 2.2 µg/mL (≈ 6.04 µM) | 100 µg/mL | > 50 µg/mL
28 | COc1cccc(-c2cc(C)c3ncc(CSCCc4ccccc4)n3c2)c1 | > 4 µg/mL | > 4 µg/mL | 2.2 µg/mL (≈ 5.66 µM) | 2.5 µg/mL (≈ 6.43 µM) | 20 µg/mL | 36 µg/mL (≈ 92.7 µM)
